Bioassay records: PubChem, several laboratories
Only some compounds are listed: those with a hit (about 2.1% of all), similar ones and a draw of the others.
bCat nuc transl – beta-catenin nuclear translocation modulation; HeLa beta-catenin nuclear translocation, immunofluorescence imaging; nuclear translocation activity, % at 5 µM; 190,000 tested, 0.3% active;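 active means nuclear translocation activity above 50% at 5 µM, with a well cell count of 50 or more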;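 further: per-cell ratio of nuclear to cytoplasmic median beta-catenin stain intensity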
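System: Human HeLa cells, endogenous beta-catenin | Compound dosing: 5 µM primary, 0.02–20 µM confirmation | Timing: 24 h compound exposure at 37°C, 5% CO2 | Measured by: Fluorescence imaging of beta-catenin antibody stain plus DAPI | Read-out basis: % activation of per-cell nuclear versus cytoplasmic median beta-catenin signal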
Dynein cargo inh – blocks dynein driven cargo transport along microtubules. 3617.4 mouse cells, GR-EGFP nuclear translocation imaging; test concentration mostly 20 µM; stimulated with dexamethasone, 1 µM; stronger effect = lower value. 220,000 tested, 0.47% active. z-score, hits read low;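 active means plate z-score of nuclear minus cytoplasmic receptor signal below a set negative limit, without overly bright fluorescence or cell loss, cut at about -3.5 in these data, passing the limit was not always enough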;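 further: z-score of nuclear minus cytoplasmic ring GR-EGFP intensity difference per well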
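Also added – dexamethasone, 1.0 µM final · Buffer or medium – tet-free, stripped-serum medium · Schedule – induction 48 h, compound 1 h, agonist 30 min · Detection – formaldehyde fixation, Hoechst nuclear stain, 10x automated fluorescence imaging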
MT stabilizer – stabilizes microtubules in HeLa cells | HeLa tubulin immunostaining HCS, 24 h; share of cells brighter than vehicle mean+2SD | % tubulin-high responders, % at 10 µM | 200,000 tested, 0.83% active;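 active means plate Z-score above 3 for both tubulin-high and condensed-nucleus cell shares, with cell loss under 80%, at 10 µM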;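 further: anti alpha tubulin signal scored within the nucleus-defined area of each cell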
Autophagy HCS – modulators of autophagy. MEF GFP-LC3 puncta imaging; test concentration mostly 10 µM. calls only at 10 µM (by protocol). 190,000 tested, 0.98% active;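 active means percentage of spot-positive cells more than 3 SD above its plate mean, without a fluorescence outlier flag or 80% toxicity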
Hsp70 activator – transcriptional activators of Hsp70 | HeLa Hsp70 promoter luciferase reporter, luminescence; scaled: vehicle 0, proteasome-inhibitor control 100% | activation, % at 10 µM | 200,000 tested, 0.04% active;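 active means activation above the mean across all tested compounds plus 3 SD, cutoff set per campaign, cut at about 5.5% in these data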
Of the large screens only hits and unclear results are named; the others gave an inactive call.

CCOC(=O)c1c(C=O)c2sc(C)cc2n1C	none
CCN(CC)c1ccc(/C=C(/C#N)c2nc3ccc(C)cc3[nH]2)c(OC(C)C)c1	Autophagy HCS active
CCN1C(=O)/C(=c2\sc3nc(=O)c(Cc4ccccc4)nn3c2=O)c2ccccc21	none (no result: MT stabilizer, Autophagy HCS, Hsp70 activator)
Cc1cc(N/N=C/c2ccc(O)cc2O)nc(-c2ccccc2O)n1	Autophagy HCS active
Cc1ccc(CNc2ccc(N3C(=O)CCCC3=O)cc2[N+](=O)[O-])cc1	none
CCOC(=O)Cc1csc(NC(=O)c2ccc(Cl)nc2)n1	MT stabilizer 37
FC(F)(F)c1cc(-c2ccco2)nc(NCc2cccnc2)n1	bCat nuc transl 61
Cc1cc(N2CCCC2)ccc1/C=C1/C(=O)N(C)C(=S)N1C	MT stabilizer 25.4
COc1ccc2cnn(-c3ccc(OC(F)(F)F)cc3)c(=O)c2c1OC	none (no result: MT stabilizer, Autophagy HCS, Hsp70 activator)
Cc1cc(NC(=O)c2noc3c2CCCC3)no1	Autophagy HCS active (no result: bCat nuc transl)
O=C(Cn1ncc(N2CCOCC2)c(Cl)c1=O)c1ccc(Cl)cc1	none
Cc1ccc(C(=O)NC2CCCCNC2=O)cc1 (stereo not drawn)	none (no result: MT stabilizer, Autophagy HCS, Hsp70 activator)
CC1(OC(=O)C2CCCC2)C(=O)C=C2C=C(c3ccsc3)N(CCCCO)C=C2C1=O (stereo not drawn)	none (no result: MT stabilizer, Autophagy HCS, Hsp70 activator)
CCN1c2ccccc2NC2C1C(C(C)=O)C(=O)N2c1ccc(Cl)cc1 (stereo not drawn)	Autophagy HCS active
Cc1cc(C)cc(N=c2c([N+](=O)[O-])nn(-c3cccc(Cl)c3)n2O)c1	Autophagy HCS active (no result: bCat nuc transl)
COc1ccc(C(NC(=O)/C=C/c2ccco2)c2ccc(OC)c(OC)c2)cc1OC	none
CC1(C)Cc2cccc(C(=O)NC3CCN(Cc4ccccc4)CC3)c2O1	none (no result: MT stabilizer, Autophagy HCS, Hsp70 activator)
CCn1cc(CN2CCCC(C(=O)c3ccc(-c4ccccc4)cc3)C2)cn1 (stereo not drawn)	none
Cc1nc2ccc(S(=O)(=O)Nc3cc(-c4nc5cccnc5s4)ccc3C)cc2s1	MT stabilizer 21.3
Cn1cccc1/C=C1\SC(=Nc2ccc(O)cc2)NC1=O	bCat nuc transl 82.7 (no result: MT stabilizer, Autophagy HCS, Hsp70 activator)
CCOC(=O)c1[nH]c(C)c(C(=O)Nc2ccc(F)cc2)c1C	none (no result: bCat nuc transl)
CC1CCC2C(=O)N(c3ccc(Cc4ccncc4)cc3)C(=O)C2C1 (stereo not drawn)	none
N#C/C(=C\C1=C(N2CCOCC2)C(=C\c2ccc(Cl)cc2)/CC1)C(=O)Nc1ccccc1F	Autophagy HCS active
COC(=O)c1ccc2c(c1)C(C)(C)C(/C=C/c1ccc(OC)c(OC)c1OC)=[N+]2C	Autophagy HCS active
CC1(C)CC(N2CCN(CCO)CC2)=CC(=S)N1	none (no result: MT stabilizer, Autophagy HCS, Hsp70 activator)
Cc1cccc(-n2nnnc2SCn2nnc3ccccc3c2=O)c1	Autophagy HCS active (no result: bCat nuc transl)
NNC(=S)Nc1ccc(C(F)(F)F)cc1Cl	none (no result: MT stabilizer, Autophagy HCS, Hsp70 activator)
CCOC(=O)c1cc(C#N)c(SC)nc1C	none (no result: MT stabilizer, Autophagy HCS, Hsp70 activator)
Cc1nc(C)c2c(=O)cc(-c3ccccc3)[nH]c2n1	MT stabilizer 42.6
CCCN1C(=O)/C(=C/c2ccc(N3CCCC3)c(C)c2)NC1=S	Autophagy HCS active (no result: bCat nuc transl)
COc1ccc(CCn2c(N)c(C(=O)NCc3ccco3)c3nc4ccccc4nc32)cc1	MT stabilizer 15
N#C/C(=C/c1ccc(N2CCOCC2)o1)c1ccc(Br)cc1	Autophagy HCS active
CCOc1ccc(C(=O)Nc2ccc(NC(=O)c3ccco3)c(Cl)c2)cc1Cl	Autophagy HCS active (no result: bCat nuc transl)
CCOC(=O)N1CCC(N2CCN(S(=O)(=O)c3ccc([N+](=O)[O-])cc3)CC2)CC1	none (no result: MT stabilizer, Autophagy HCS, Hsp70 activator)
Nc1cc2c(cc1C(=O)c1cccc(Br)c1)OCCO2	MT stabilizer 16
CCOC(=O)C1(Cc2cccc(F)c2)CCN(Cc2c(C)nn(CC)c2C)CC1	none (no result: MT stabilizer, Autophagy HCS, Hsp70 activator)
Cc1ccc2nc(NC(=O)CC3Oc4ccccc4NC3=O)sc2c1 (stereo not drawn)	none (no result: MT stabilizer, Autophagy HCS, Hsp70 activator)
O=C1CCC(NC(=O)c2ccccc2)C(=O)N1 (stereo not drawn)	none (no result: MT stabilizer, Autophagy HCS, Hsp70 activator)
Nc1cc(C(F)(F)F)cc2c1SCC(=O)N2	none
Cc1nn(-c2ccccc2)c(N)c1N=Nc1ccccc1	none
Nc1nn(-c2ccccc2)c(N)c1N=Nc1ccccc1	bCat nuc transl 89, MT stabilizer 22
Cc1ccc(S(=O)(=O)NCC(=O)NCC(=O)OC(C(=O)NC(N)=O)C(C)C)cc1C (stereo not drawn)	none (no result: MT stabilizer, Autophagy HCS, Hsp70 activator)
O=C(N/N=C/c1ccccc1[N+](=O)[O-])c1cnccn1	none (no result: MT stabilizer, Autophagy HCS, Hsp70 activator)
CCn1c2ccccc2c2cc(Nc3cc(C)nc4ncnn34)ccc21	bCat nuc transl 94
CCCOc1cc(N(CC)CC)ccc1/C=C(/C#N)c1nc2ccc(C)cc2[nH]1	Autophagy HCS active
CCOc1ccccc1CNCCN1CCOCC1	none (no result: bCat nuc transl)
COc1ccc(NS(=O)(=O)c2cc(OC)ccc2NC(=O)c2cc(C)oc2C)cc1	MT stabilizer 38.4
Cc1ccc(C(=O)CSc2nnc(-c3snnc3C)n2C2CC2)cc1	none (no result: MT stabilizer, Autophagy HCS, Hsp70 activator)
COc1ccc(NC(=O)CSC2=C(C#N)C(c3ccco3)C3=C(CCCC3=O)N2)c(OC)c1 (stereo not drawn)	none (no result: bCat nuc transl)
COc1cc(CN2CCN(c3cccc(Cl)c3)CC2)cc(OC)c1OC	MT stabilizer 46.1
COc1cc(CC(=O)NCC2COc3ccccc3O2)cc(OC)c1OC (stereo not drawn)	none
O=C1NC(CCc2ccccc2)C(=O)N1Cc1ccc(Br)cc1 (stereo not drawn)	Autophagy HCS active
COc1cccc(C2CC(c3c(Cl)cccc3Cl)n3nc(N)nc3N2)c1 (stereo not drawn)	none (no result: Autophagy HCS)
Cc1nc2nc[nH]n2c(=O)c1CCOC(=O)c1c(F)cccc1F	none
Cn1cccc1/C=C1\SC(=Nc2cccc(O)c2)NC1=O	none (no result: MT stabilizer, Autophagy HCS, Hsp70 activator)
Cc1ccc(C(C(=O)NCc2ccccc2)N(Cc2cccs2)C(=O)c2ccc3c(c2)OCCO3)cc1 (stereo not drawn)	Autophagy HCS active
COc1ccc(NS(=O)(=O)c2cc(C)ccc2C)cc1	MT stabilizer 58.6
CCC(C(=O)O)N1C(=O)C2CCCCC2C1=O (stereo not drawn)	none (no result: MT stabilizer, Autophagy HCS, Hsp70 activator)
CCOc1ccc(C(=O)Nc2ccc(NC(=O)c3ccco3)c(Cl)c2)cc1Br	none
CC(C)(C)c1ccc(Cn2c(=N)n(CC(O)c3ccco3)c3ccccc32)cc1 (stereo not drawn)	MT stabilizer 9.5
COc1cc2[nH]c3c(N4CCN(c5ccccn5)CC4)ncnc3c2cc1OC	Autophagy HCS active
COc1ccc(NC2=NC(=S)N(c3ccccc3C)C23CCCCC3)cc1	none
CN(C)c1ccc(/C=N/NC(=O)c2ccccc2Cl)cc1	bCat nuc transl 77, MT stabilizer 21
CC1(C)CC(=O)C(C(c2ccc(F)cc2)C2C(=O)CC(C)(C)CC2=O)C(=O)C1	none (no result: bCat nuc transl)
